How the values were obtained:
[1] = Drug uptake in human FaDu clone 49 cells assessed as increase in drug retention at 1.6 uM in RPMI medium with 10% FBS followed by 48 hrs chase period by inverted fluorescence microscopic analysis
[2] = Drug uptake in human CFSE-stained HN-121 cells assessed as increase in drug retention at 1.6 uM in medium with 10% FBS followed by 48 hrs chase period by inverted fluorescence microscopic analysis; format: ADME, cell-based; conditions: hn-121, 48 h
[3] = test system: FaDu; test: Photosensitizing activity in human FaDu cells assessed as reduction in cell viability pretreated with compound for 24 hrs followed by light irradiation at 1 J/cm2 and measured after 48 hrs by MTT assay; format: functional, cell-based; conditions: light or radiation study
How it was run: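 Cells seeded at 0.01–0.05 x 10⁶ cells/ml; PS added 24 h after plating, top dose 1600 nM with 2-fold serial dilutions. Plates given 0 or 1 J/cm² light. MTT added 48 h later, formazan dissolved in DMSO, absorbance at 570 nm; IC50 from curve fitting.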

[4] = test system: UMUC3; test: Photosensitizing activity in human UMUC3 cells assessed as reduction in cell viability pretreated with compound for 24 hrs followed by light irradiation at 1 J/cm2 and measured after 48 hrs by MTT assay; format: functional, cell-based; conditions: UMUC3, light or radiation study
How it was run: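 Cells plated 0.01x10⁶ to 0.05x10⁶ cells/ml and allowed to adhere 24 h before photosensitizer was added, top dose 1600 nM with 2-fold serial dilutions. Plates received no light (0 J/cm²) or 1 J/cm² at 565 mW, 15 cm spot. After 48 h, MTT added for 3 h, formazan solubilized in DMSO and read at 570 nm; IC₅₀ fitted from dose-response.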

[5] = Drug uptake in skin of SCID mouse xenografted with human UMUC3 cells at 0.47 micromol/kg, iv pretreated with compound followed by light irradiation at a dose of 135 J/cm2 and 75 mW/cm2 measured after 2 to 24 hrs by IVIS analysis; format: ADME, organism-based, Skin of body; conditions: in vivo, time 2-24 hrs, dose 0.47 µmol/kg
How it was run: (§1)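 Female SCID mice with UMUC3 flank/shoulder tumors, 3 per group. PS in 1% Tween80/5% dextrose given iv at 0.47, 0.25 or 0.125 μmol/kg. Whole-body fluorescence imaging by IVIS at several times after injection; average radiant efficiency measured in tumor, liver and skin.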

[6] = Drug uptake in liver of SCID mouse xenografted with human UMUC3 cells at 0.47 micromol/kg, iv pretreated with compound followed by light irradiation at a dose of 135 J/cm2 and 75 mW/cm2 measured after 2 to 24 hrs by IVIS analysis; format: ADME, organism-based; conditions: in vivo, time 2-24 hrs, dose 0.47 µmol/kg
How it was run: as §1

[7] = Drug uptake in tumor of SCID mouse xenografted with human UMUC3 cells at 0.47 micromol/kg, iv pretreated with compound followed by light irradiation at a dose of 135 J/cm2 and 75 mW/cm2 measured after 2 to 24 hrs by IVIS analysis; format: ADME, organism-based, Neoplasm; conditions: in vivo, time 2-24 hrs, dose 0.47 µmol/kg
How it was run: as §1

[8] = Drug uptake in human HN-166 cells assessed as increase in drug retention retention at 3 uM in medium with 10% FBS incubated for 5 hrs followed by 40 hrs chase period by inverted fluorescence microscopic analysis; format: ADME, cell-based; conditions: hn-166, 5 h
How it was run: (§2)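 Five-day co-cultures of HN-143 tumor epithelial cells and HN-166 tumor fibroblasts, both primary head & neck tumor cultures grown on collagen-1 under selective media. PS in 10% FBS medium for 5 h, then 40 h chase without PS. Phase-contrast and fluorescence images taken at 100X with 500 ms exposure; signal normalized to recording time and cell number.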

[9] = Drug uptake in human HN-143 cells assessed as increase in drug retention retention at 3 uM in medium with 10% FBS incubated for 5 hrs followed by 40 hrs chase period by inverted fluorescence microscopic analysis; format: ADME, cell-based; conditions: hn-143, 5 h
How it was run: as §2

[10] = Drug uptake in human HNT1 cells at 3.2 uM incubated for 30 mins in serum free medium followed by […] in compound-free medium by inverted fluorescence microscopic analysis; format: ADME, cell-based; conditions: hnt1, 0.5 h
How it was run: (§3)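 Confluent HNT1 cultures (passage 116) given 3.2 μM PS for 30 min in serum-free medium, then 5 h in serum-containing medium with PS, then 15 h chase in serum medium without PS. Fluorescence recorded at 100X with varied camera exposures and quantified digitally; pixel signal normalized to time and cell number.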

[11] = Drug uptake in human HNT1 cells at 3.2 uM incubated for 30 mins in DMEM media with 10% FBS followed by […] in compound-free medium by inverted fluorescence microscopic analysis; format: ADME, cell-based; conditions: hnt1, 0.5 h, in the assay text read “in serum-free medium” for “in DMEM media with 10% FBS”
How it was run: as §3

Row | Drug uptake [1] | Drug uptake [2] | SMILES | IC50 [3] [µM] | IC50 [4] [µM] | also measured
1 | Not Active | Not Active | CCCCCCOC(C)c1c(C)c2cc3nc(c(CC(=O)OC)c4[nH]c(cc5nc(cc1[nH]2)C(C)=C5CC)c(C)c4C(=O)NCc1cccc(I)c1)[C@@H](CCC(=O)OC)[C@@H]3C (some centres undefined) |  |  | 
2 | Active | Active | CCC1=C(C)c2cc3[nH]c(cc4nc(c5c6[nH]c(cc1n2)c(C)c6C(=O)C5)[C@@H](CCC(=O)O)[C@@H]4C)c(C)c3C(C)OCc1ccc(C#Cc2cccc(Nc3ncnc4cc(OCCOC)c(OCCOC)cc34)c2)cc1 (some centres undefined) | 0.0596 | 0.0344 | 
3 | Not Active | Not Active | C=Cc1c(C)/c2[nH]/c1=C\C1=NC(=C\C3=C(C)C4C(=O)N(Cc5cccc(C#Cc6cccc(Nc7ncnc8cc(OCCOC)c(OCCOC)cc78)c6)c5)C(=O)/C(=C5N=C(\C=2)[C@@H](C)[C@@H]/5CCC(=O)OC)C4N3)/C(CC)=C1C (some centres undefined) |  |  | 
4 | Not Active | Not Active | CCC1=C(C)c2cc3[nH]c(cc4nc(c5c6[nH]c(cc1n2)c(C)c6C(=O)C5)[C@@H](CCC(=O)OC)[C@@H]4C)c(C)c3COCc1cccc(C#Cc2cccc(Nc3ncnc4cc(OCCOC)c(OCCOC)cc34)c2)c1 | 0.0233 | 0.0763 | Drug uptake [5]: Active; Drug uptake [6]: Active; Drug uptake [7]: Not Active
5 | Active | Active | CCCCCCOC(C)c1c(C)c2cc3nc(c(CC(=O)OC)c4[nH]c(cc5nc(cc1[nH]2)C(C)=C5CC)c(C)c4C(=O)NCCCOCCOCCOCCCNC(=O)Cc1cccc(C#Cc2cccc(Nc4ncnc5cc(OCCOC)c(OCCOC)cc45)c2)c1)[C@@H](CCC(=O)OC)[C@@H]3C (some centres undefined) | 0.0214 | 0.0075 | Drug uptake [8]: Active; Drug uptake [9]: Active
6 |  |  | C=Cc1c(C)c2cc3nc(c(CC(=O)NCc4cccc(C#Cc5cccc(Nc6ncnc7cc(OCCOC)c(OCCOC)cc67)c5)c4)c4[nH]c(cc5nc(cc1[nH]2)C(C)=C5CC)c(C)c4C(=O)OC)[C@@H](CCC(=O)OC)[C@@H]3C | 0.166 | 0.045 | 
7 |  |  | C=Cc1c(C)c2cc3nc(c(CC(=O)OC)c4[nH]c(cc5nc(cc1[nH]2)C(C)=C5CC)c(C)c4C(=O)NCc1cccc(C#Cc2cccc(Nc4ncnc5cc(OCCOC)c(OCCOC)cc45)c2)c1)[C@@H](CCC(=O)OC)[C@@H]3C | 0.0334 | 0.0396 | 
8 | Not Active | Not Active | C=Cc1c(C)c2cc3nc(c(CC(=O)OC)c4[nH]c(cc5nc(cc1[nH]2)C(C)=C5CC)c(C)c4C(=O)NCCNC(=O)COCC(=O)NCCCOCCOCCOCCCNC(=O)Cc1cccc(C#Cc2cccc(Nc4ncnc5cc(OCCOC)c(OCCOC)cc45)c2)c1)[C@@H](CCC(=O)OC)[C@@H]3C | 0.0886 | 0.0592 | 
9 | Not Active | Not Active | CCCCCCOC(C)c1c(C)c2cc3nc(c(CC(=O)OC)c4[nH]c(cc5nc(cc1[nH]2)C(C)=C5CC)c(C)c4C(=O)NCc1cccc(C#Cc2cccc(Nc4ncnc5cc(OCCOC)c(OCCOC)cc45)c2)c1)[C@@H](CCC(=O)OC)[C@@H]3C (some centres undefined) |  | 0.0035 | Drug uptake [8]: Active; Drug uptake [9]: Active
10 |  |  | CCCCCCOC(C)c1c(C)c2cc3nc(c(CC(=O)OC)c4[nH]c(cc5nc(cc1[nH]2)C(C)=C5CC)c(C)c4C(=O)NCCCOCCOCCOCCCNC(=O)Cc1cccc(I)c1)[C@@H](CCC(=O)OC)[C@@H]3C (some centres undefined) | 0.0154 | 0.0068 | 
11 | Not Active | Not Active | C=Cc1c(C)c2cc3nc(c(CC(=O)OC)c4[nH]c(cc5nc(cc1[nH]2)C(C)=C5CC)c(C)c4C(=O)NCCNC(=O)COCC(=O)NCCCOCCOCCOCCCNC(=O)Cc1cccc(I)c1)[C@@H](CCC(=O)OC)[C@@H]3C | 0.0192 | 0.0264 | 
12 | Not Active | Not Active | CCC1=C(C)c2cc3[nH]c(c(C)c3CC)c(-c3ccc(C(=O)NCc4ccc(C#Cc5cccc(Nc6ncnc7cc(OCCOC)c(OCCOC)cc67)c5)cc4)cc3)c3nc(c4c5[nH]c(cc1n2)c(C)c5C(=O)C4)[C@@H](CCC(=O)OC)[C@@H]3C | > 10 |  | 
13 | Not Active | Not Active | CCC1c2cc3[nH]c4c(c5nc(cc6[nH]c(cc(n2)C1C)c(C(C)OCc1cccc(C#Cc2cccc(Nc7ncnc8cc(OCCOC)c(OCCOC)cc78)c2)c1)c6C)[C@@H](C)[C@@H]5CCC(=O)O)CC(=O)c4c3C (some centres undefined) |  | 0.0089 | 
14 | Active | Active | CCCCCCOC(C)c1c(C)c2cc3nc(c4c5[nH]c(cc6nc(cc1[nH]2)C(C)=C6CC)c(C)c5C(=O)C4)[C@@H](CCC(=O)NCc1cccc(C#Cc2cccc(Nc4ncnc5cc(OCCOC)c(OCCOC)cc45)c2)c1)[C@@H]3C (some centres undefined) |  | 0.0434 | Drug uptake [8]: Active; Drug uptake [9]: Active
15 |  |  | CCC1=C(C)c2cc3[nH]c(cc4nc(c5c6[nH]c(cc1n2)c(C)c6C(=O)C5)[C@@H](CCC(=O)O)[C@@H]4C)c(C)c3C(C)OCc1cccc(C#Cc2cccc(Nc3ncnc4cc(OCCOC)c(OCCOC)cc34)c2)c1 (some centres undefined) | 0.0318 | 0.0548 | Drug uptake [10]: Active; Drug uptake [11]: Active; Drug uptake [7]: Not Active
16 | Not Active | Not Active | CCCCCCOC(C)c1c(C)c2cc3nc(c4c5[nH]c(cc6nc(cc1[nH]2)C(C)=C6CC)c(C)c5C(=O)C4)[C@@H](CCC(=O)NC(CCC(=O)NCc1cccc(C#Cc2cccc(Nc4ncnc5cc(OCCOC)c(OCCOC)cc45)c2)c1)(CCC(=O)NCc1cccc(C#Cc2cccc(Nc4ncnc5cc(OCCOC)c(OCCOC)cc45)c2)c1)CCC(=O)NCc1cccc(C#Cc2cccc(Nc4ncnc5cc(OCCOC)c(OCCOC)cc45)c2)c1)[C@@H]3C (some centres undefined) |  |  | 
17 |  |  | C=Cc1c(C)c2cc3nc(c(CC(=O)OC)c4[nH]c(cc5nc(cc1[nH]2)C(C)=C5CC)c(C)c4C(=O)NCc1cccc(I)c1)[C@@H](CCC(=O)OC)[C@@H]3C | 0.0138 | 0.0282 | 
18 | Not Active | Not Active | CCC1=C(C)c2cc3[nH]c(c(C)c3CC)c(-c3ccc(C(=O)NCc4ccc(I)cc4)cc3)c3nc(c4c5[nH]c(cc1n2)c(C)c5C(=O)C4)[C@@H](CCC(=O)OC)[C@@H]3C | 1.25 | 0.196 | 
19 | Not Active | Not Active | CCC1c2cc3[nH]c4c(c5nc(cc6[nH]c(cc(n2)C1C)c(C(C)OCc1cccc(C#Cc2cccc(Nc7ncnc8cc(OCCOC)c(OCCOC)cc78)c2)c1)c6C)[C@@H](C)[C@@H]5CCC(=O)OC)CC(=O)c4c3C (some centres undefined) |  | 0.0168 | 
20 |  |  | CCCCCCOC(C)c1c(C)c2cc3nc(c4c5[nH]c(cc6nc(cc1[nH]2)C(C)=C6CC)c(C)c5C(=O)C4)[C@@H](CCC(=O)NCc1cccc(I)c1)[C@@H]3C (some centres undefined) | 0.52 | 0.187 | 
